Data: ChEMBL document CHEMBL2062417, “Biotinylated quercetin as an intrinsic photoaffinity proteomics probe for the identification of quercetin target proteins” (Bioorg Med Chem, 2011)
pIC50: −log10 of the molar value. Active and inactive are the calls of the source. The rule behind the calls is not given here.

Assays:
Casein kinase II = Casein kinase II (Homo sapiens, UniProt P19784+P67870+P68400); experiment: Inhibition of CK2 using RRRADDSDDDDD as substrate after 30 mins by PKLight assay; format: protein-complex assay
Sequence of Casein kinase II (P67870 whole entry): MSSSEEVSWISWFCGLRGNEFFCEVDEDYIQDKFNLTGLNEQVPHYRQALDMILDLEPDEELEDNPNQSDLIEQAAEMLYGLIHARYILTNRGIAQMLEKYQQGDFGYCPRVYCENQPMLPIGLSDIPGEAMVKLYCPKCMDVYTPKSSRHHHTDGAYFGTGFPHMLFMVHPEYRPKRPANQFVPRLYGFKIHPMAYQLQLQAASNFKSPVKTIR
Sequence of Casein kinase II (P68400 whole entry): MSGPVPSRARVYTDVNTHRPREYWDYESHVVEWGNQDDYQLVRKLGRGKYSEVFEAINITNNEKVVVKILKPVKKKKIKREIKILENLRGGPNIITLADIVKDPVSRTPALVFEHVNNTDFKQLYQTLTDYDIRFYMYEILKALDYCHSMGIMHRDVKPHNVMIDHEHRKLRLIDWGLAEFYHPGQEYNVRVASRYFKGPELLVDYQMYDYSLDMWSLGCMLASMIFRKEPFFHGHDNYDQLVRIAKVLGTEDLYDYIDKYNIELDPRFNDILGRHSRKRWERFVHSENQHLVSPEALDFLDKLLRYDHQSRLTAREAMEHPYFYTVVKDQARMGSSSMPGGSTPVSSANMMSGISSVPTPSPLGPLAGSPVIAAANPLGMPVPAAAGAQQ
Sequence of Casein kinase II (P19784 whole entry): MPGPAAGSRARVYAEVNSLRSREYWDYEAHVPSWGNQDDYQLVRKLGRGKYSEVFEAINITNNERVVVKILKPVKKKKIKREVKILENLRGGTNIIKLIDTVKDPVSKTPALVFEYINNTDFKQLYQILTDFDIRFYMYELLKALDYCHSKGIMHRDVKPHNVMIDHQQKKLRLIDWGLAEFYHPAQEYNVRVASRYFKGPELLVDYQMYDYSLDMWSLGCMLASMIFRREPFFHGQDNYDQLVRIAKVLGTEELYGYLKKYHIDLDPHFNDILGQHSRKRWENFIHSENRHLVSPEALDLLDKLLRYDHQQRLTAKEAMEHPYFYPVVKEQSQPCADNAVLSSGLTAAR

[1] = molecular target: ATP synthase F(1) complex subunit beta, mitochondrial (Homo sapiens) (UniProt P06576); experiment: Binding affinity to ATP5B in human Jurkat cells at 150 uM followed by UV irradiation for 30 mins with Wood's glass filtered medium pressure mercury arc light prior to cell lysis measured after denaturing wash by LC-MS/MS based pull down assay
Sequence of ATP synthase F(1) complex subunit beta, mitochondrial (Homo sapiens) (P06576 whole entry, one chain of several): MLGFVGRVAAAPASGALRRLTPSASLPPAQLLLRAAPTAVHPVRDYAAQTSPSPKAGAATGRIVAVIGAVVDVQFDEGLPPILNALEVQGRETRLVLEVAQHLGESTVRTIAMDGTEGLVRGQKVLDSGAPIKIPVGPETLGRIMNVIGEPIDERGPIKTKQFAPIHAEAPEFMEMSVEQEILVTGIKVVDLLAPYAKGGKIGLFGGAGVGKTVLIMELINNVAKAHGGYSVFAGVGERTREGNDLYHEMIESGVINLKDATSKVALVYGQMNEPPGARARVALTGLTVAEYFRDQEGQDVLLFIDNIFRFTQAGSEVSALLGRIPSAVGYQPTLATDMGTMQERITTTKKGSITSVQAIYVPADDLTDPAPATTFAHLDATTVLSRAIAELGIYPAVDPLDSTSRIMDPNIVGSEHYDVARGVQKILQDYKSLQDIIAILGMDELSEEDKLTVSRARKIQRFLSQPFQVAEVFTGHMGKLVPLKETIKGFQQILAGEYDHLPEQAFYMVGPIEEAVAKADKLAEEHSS
Summary of the method: (§1)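 Silver-stained bands from cells irradiated before lysis were excised, destained, reduced with 10 mM DTT, alkylated with 50 mM iodoacetamide and digested with trypsin overnight. Peptides were extracted in 1% TFA/50% acetonitrile. Nano-C18 LC used a 2–50% acetonitrile gradient with 0.1% formic acid over 50 min at 260 nL/min, followed by MS/MS identification.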

[2] = molecular target: RuvB-like 2 (Homo sapiens) (UniProt Q9Y230); experiment: Binding affinity to RUVBL2 in human Jurkat cells at 150 uM followed by UV irradiation for 30 mins with Wood's glass filtered medium pressure mercury arc light after cell lysis measured after denaturing wash by SDS-PAGE based pull down assay
Sequence of RuvB-like 2 (Homo sapiens) (Q9Y230 whole entry): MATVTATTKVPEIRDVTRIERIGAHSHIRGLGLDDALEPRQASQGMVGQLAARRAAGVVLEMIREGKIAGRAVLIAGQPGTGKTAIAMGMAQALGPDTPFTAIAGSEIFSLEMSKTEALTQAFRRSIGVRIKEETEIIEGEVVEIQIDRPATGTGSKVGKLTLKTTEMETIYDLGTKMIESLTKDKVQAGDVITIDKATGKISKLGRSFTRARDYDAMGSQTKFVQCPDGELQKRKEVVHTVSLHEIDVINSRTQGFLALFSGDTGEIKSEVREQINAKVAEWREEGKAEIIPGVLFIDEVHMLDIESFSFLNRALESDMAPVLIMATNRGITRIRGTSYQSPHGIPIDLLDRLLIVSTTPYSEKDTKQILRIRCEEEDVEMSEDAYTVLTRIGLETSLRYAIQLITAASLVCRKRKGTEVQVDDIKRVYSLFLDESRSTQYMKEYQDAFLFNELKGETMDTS
Summary of the method: (§2)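 Jurkat cells were grown in RPMI with 10% FBS (about 15×10^6 cells) and treated 2 h with 150 μM BioQ in 3% aqueous DMSO. They were heat-shocked at 43 °C for 30 min, recovered 1 h at 37 °C, and UV-irradiated (320–400 nm, peak 365 nm, 30 min, 4 °C) before or after sonication lysis. Streptavidin-agarose capture ran 1 h. Beads were washed ≥3× with lysis buffer or 2% SDS Tris pH 7.4, boiled, run on 12% SDS-PAGE and silver-stained.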

[3] = molecular target: RuvB-like 2 (Homo sapiens) (UniProt Q9Y230); experiment: Binding affinity to RUVBL2 in human Jurkat cells at 150 uM followed by UV irradiation for 30 mins with Wood's glass filtered medium pressure mercury arc light prior to cell lysis measured after denaturing wash by LC-MS/MS based pull down assay; summary of the method: as §1
[4] = molecular target: Eukaryotic translation initiation factor 3 subunit F (Homo sapiens) (UniProt O00303); experiment: Binding affinity to EIF3F in human Jurkat cells at 150 uM followed by UV irradiation for 30 mins with Wood's glass filtered medium pressure mercury arc light prior to cell lysis measured after denaturing wash by SDS-PAGE based pull down assay; summary of the method: as §2
Sequence of Eukaryotic translation initiation factor 3 subunit F (Homo sapiens) (O00303 whole entry): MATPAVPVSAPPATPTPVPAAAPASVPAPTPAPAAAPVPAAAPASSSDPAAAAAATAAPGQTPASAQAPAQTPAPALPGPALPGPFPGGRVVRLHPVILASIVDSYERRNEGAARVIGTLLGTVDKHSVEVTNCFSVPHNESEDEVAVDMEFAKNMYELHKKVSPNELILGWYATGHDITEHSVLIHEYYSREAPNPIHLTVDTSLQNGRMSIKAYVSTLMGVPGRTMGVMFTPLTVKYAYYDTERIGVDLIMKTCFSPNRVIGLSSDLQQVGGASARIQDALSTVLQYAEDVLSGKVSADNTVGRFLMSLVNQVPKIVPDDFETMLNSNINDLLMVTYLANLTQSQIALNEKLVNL

[5] = molecular target: Heat shock-related 70 kDa protein 2 (Homo sapiens) (UniProt P54652); experiment: Binding affinity to HSPA2 in human Jurkat cells at 150 uM followed by UV irradiation for 30 mins with Wood's glass filtered medium pressure mercury arc light prior to cell lysis measured after denaturing wash by SDS-PAGE based pull down assay; summary of the method: as §2
Sequence of Heat shock-related 70 kDa protein 2 (Homo sapiens) (P54652 whole entry): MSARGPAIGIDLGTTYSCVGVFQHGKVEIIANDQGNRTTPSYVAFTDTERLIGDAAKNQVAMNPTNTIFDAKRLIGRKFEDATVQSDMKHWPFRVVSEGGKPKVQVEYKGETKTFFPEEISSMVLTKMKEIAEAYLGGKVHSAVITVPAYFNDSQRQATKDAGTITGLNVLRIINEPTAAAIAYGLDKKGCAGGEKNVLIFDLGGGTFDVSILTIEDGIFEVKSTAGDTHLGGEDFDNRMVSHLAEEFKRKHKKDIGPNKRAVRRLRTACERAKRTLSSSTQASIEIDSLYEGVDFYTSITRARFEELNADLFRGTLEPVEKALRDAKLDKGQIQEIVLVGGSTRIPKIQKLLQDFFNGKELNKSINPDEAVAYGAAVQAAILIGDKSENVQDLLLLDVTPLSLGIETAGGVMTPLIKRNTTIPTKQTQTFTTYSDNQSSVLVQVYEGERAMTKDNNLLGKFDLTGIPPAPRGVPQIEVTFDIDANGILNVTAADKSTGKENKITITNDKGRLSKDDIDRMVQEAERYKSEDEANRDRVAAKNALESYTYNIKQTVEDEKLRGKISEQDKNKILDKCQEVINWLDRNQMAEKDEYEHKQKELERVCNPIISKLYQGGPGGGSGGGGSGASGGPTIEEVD

[6] = molecular target: T1, Splicing factor 3B subunit 3 (Homo sapiens) (UniProt Q15393); experiment: Binding affinity to SF3B3 in human Jurkat cells at 150 uM followed by UV irradiation for 30 mins with Wood's glass filtered medium pressure mercury arc light after cell lysis measured after denaturing wash by SDS-PAGE based pull down assay; summary of the method: as §2
T1 sequence (whole entry): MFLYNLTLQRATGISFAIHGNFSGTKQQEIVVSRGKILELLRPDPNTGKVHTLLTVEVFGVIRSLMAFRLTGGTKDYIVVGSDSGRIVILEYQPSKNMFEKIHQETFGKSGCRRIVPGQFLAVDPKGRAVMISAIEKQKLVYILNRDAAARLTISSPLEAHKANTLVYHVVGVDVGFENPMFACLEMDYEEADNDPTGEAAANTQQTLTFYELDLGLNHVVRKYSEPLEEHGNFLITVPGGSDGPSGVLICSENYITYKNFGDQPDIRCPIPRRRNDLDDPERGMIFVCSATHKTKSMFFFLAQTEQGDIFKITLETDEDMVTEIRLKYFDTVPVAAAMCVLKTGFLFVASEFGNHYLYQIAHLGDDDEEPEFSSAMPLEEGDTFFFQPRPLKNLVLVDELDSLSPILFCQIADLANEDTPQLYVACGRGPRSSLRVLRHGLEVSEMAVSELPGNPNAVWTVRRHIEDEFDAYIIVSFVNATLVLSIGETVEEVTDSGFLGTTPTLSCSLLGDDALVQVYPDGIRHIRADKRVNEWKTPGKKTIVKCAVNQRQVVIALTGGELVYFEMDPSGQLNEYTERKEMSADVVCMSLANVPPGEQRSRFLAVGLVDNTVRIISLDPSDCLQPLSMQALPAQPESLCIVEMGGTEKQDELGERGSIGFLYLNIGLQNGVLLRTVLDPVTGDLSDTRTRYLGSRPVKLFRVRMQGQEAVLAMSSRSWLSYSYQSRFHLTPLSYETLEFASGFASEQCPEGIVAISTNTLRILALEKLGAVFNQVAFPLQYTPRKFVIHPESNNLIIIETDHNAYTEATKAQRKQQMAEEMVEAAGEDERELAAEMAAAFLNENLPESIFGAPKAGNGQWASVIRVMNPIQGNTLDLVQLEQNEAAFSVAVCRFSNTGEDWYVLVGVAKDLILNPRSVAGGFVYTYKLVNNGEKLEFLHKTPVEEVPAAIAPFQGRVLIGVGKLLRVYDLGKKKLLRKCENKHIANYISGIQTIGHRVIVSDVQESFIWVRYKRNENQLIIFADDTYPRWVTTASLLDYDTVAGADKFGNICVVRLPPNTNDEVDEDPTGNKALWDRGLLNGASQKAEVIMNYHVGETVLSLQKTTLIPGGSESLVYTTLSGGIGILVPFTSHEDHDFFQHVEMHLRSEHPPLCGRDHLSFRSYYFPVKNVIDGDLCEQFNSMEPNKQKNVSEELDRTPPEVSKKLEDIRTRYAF

[7] = molecular target: Casein kinase II subunit beta (Homo sapiens) (UniProt P67870); experiment: Binding affinity to CK2beta at 150 uM followed by UV irradiation for 30 mins with Wood's glass filtered medium pressure mercury arc light by SDS-PAGE based pull down assay
Sequence of Casein kinase II subunit beta (Homo sapiens) (P67870 whole entry): as the sequence (P67870 whole entry) above
Summary of the method: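 CK2 (17.5–70 nM) was mixed with 150 μM BioQ in 400 μL 10 mM PBS pH 7.2 with protease inhibitors, with or without 10 mM MgCl2 and 2 μM ATP. Samples were irradiated 30 min on ice (320–400 nm, peak 365 nm) or left unirradiated. Capture was on streptavidin agarose for 1 h, with washes in lysis buffer or 2% SDS Tris buffer, then boiling, SDS-PAGE and silver staining.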

[8] = molecular target: T1, Splicing factor 3B subunit 3 (Homo sapiens); experiment: Binding affinity to SF3B3 in human Jurkat cells at 150 uM followed by UV irradiation for 30 mins with Wood's glass filtered medium pressure mercury arc light prior to cell lysis measured after denaturing wash by LC-MS/MS based pull down assay; summary of the method: as §1
[9] = molecular target: Heat shock protein HSP 90-alpha (Homo sapiens) (UniProt P07900); experiment: Binding affinity to HSP90AA1 in human Jurkat cells at 150 uM followed by UV irradiation for 30 mins with Wood's glass filtered medium pressure mercury arc light prior to cell lysis measured after denaturing wash by LC-MS/MS based pull down assay; summary of the method: as §1

pIC50 (Casein kinase II): 5.49
Activity [1]: Active
Activity [2]: Active
Activity [3]: Active
Activity [4]: Active
Activity [5]: Active
Activity [6]: Active
Activity [7]: Active
Activity [8]: Active
Activity [9]: Active
Compound: O=C(CCCC[C@@H]1SC[C@@H]2NC(=O)N[C@@H]21)NCCOCCOCCNC(=O)COc1cc(O)c2c(=O)c(O)c(-c3ccc(O)c(O)c3)oc2c1
